Assays:
[1] = Lipophilicity as measured by LogD at pH 7.4; format: physicochemical; conditions: buffer
[2] = Dissociation constant, pKa of the compound; format: physicochemical
[3] = molecular target: T1, RNA-directed RNA polymerase (Hepacivirus hominis, UniProt O39930); assay: Inhibitory activity against HCV 1b BK NS5B deltaC55 RNA polymerase involving magnesium chelation; design: species or system Hepatitis C virus subtype 1b
In short: (§1)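 HCV 1b-BK NS5B∆C55 (residues 1-536) from E. coli BL21(DE3), assayed on a homopolymeric template RNA with either Mg or Mn as the divalent metal ion. IC50 taken under each metal.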

[4] = molecular target: T1, RNA-directed RNA polymerase; assay: Inhibitory activity against HCV 1b BK NS5B deltaC55 RNA polymerase involving manganese chelation; design: species or system Hepatitis C virus subtype 1b; in short: as §1
[5] = molecular target: T1, RNA-directed RNA polymerase; assay: Inhibitory activity against HCV 1b BK NS5B deltaC21 RNA polymerase; design: species or system Hepatitis C virus subtype 1b
In short: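 HCV 1b-BK NS5B∆C21 (residues 1-570), expressed in E. coli BL21(DE3) and purified; polymerase activity measured on a homopolymeric template RNA; IC50 read-out.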

[6] = molecular target: T1, RNA-directed RNA polymerase; assay: Inhibitory activity against HCV 1b BK NS5B deltaC55 RNA polymerase; design: species or system Hepatitis C virus subtype 1b
In short: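 Purified HCV 1b-BK NS5B∆C55 (residues 1-536) expressed in E. coli BL21(DE3). Polymerase activity read on a homopolymeric template RNA at pH 7.4. IC50 is the average of at least three independent determinations; standard deviations within 30% of the average.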

[7] = molecular target: T1, RNA-directed RNA polymerase; assay: Inhibitory activity against HCV 3a BK NS5B deltaC21 RNA polymerase
[8] = molecular target: T1, RNA-directed RNA polymerase; assay: Inhibitory activity against HCV 1b BK NS5B RNA polymerase; design: species or system Hepatitis C virus subtype 1b
In short: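 Purified HCV 1b-BK NS5B∆C55 (residues 1-536), expressed in E. coli BL21(DE3), assayed with a homopolymeric template RNA at pH 7.4 with Mg as metal ion; IC50 taken as the average of at least three independent determinations.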

[9] = molecular target: T1, RNA-directed RNA polymerase; assay: Inhibitory activity against HCV 2a BK NS5B deltaC21 RNA polymerase; design: species or system Hepatitis C virus subtype 2a
Hepatitis C virus = assay: Inhibition of subgenomic HCV RNA replication in Huh-7 cells (replicon assay)
[10] = molecular target: RNA-directed RNA polymerase (Hepacivirus hominis, UniProt O39930, DELTAC55/R158K); assay: Inhibitory activity against HCV 1b BK NS5B deltaC55-R158K mutant RNA polymerase; design: species or system Hepatitis C virus subtype 1b
In short: (§2)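 HCV 1b-BK NS5B∆C55 (residues 1-536) carrying R158M or R158K, expressed in E. coli BL21(DE3) and purified. Polymerase run on a homopolymeric template RNA with UTP as substrate; IC50 and UTP Km measured in duplicate.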

[11] = molecular target: RNA-directed RNA polymerase (Hepacivirus hominis, UniProt O39930, DELTAC55/R158M); assay: Inhibitory activity against HCV 1b BK NS5B deltaC55-R158M mutant RNA polymerase; design: species or system Hepatitis C virus subtype 1b; in short: as §2
Homo sapiens = species on record: Homo sapiens; assay: Percent of unbound ligand in human plasma; format: ADME, organism-based

T1 sequence (O39930 whole entry, the tested form may be a part): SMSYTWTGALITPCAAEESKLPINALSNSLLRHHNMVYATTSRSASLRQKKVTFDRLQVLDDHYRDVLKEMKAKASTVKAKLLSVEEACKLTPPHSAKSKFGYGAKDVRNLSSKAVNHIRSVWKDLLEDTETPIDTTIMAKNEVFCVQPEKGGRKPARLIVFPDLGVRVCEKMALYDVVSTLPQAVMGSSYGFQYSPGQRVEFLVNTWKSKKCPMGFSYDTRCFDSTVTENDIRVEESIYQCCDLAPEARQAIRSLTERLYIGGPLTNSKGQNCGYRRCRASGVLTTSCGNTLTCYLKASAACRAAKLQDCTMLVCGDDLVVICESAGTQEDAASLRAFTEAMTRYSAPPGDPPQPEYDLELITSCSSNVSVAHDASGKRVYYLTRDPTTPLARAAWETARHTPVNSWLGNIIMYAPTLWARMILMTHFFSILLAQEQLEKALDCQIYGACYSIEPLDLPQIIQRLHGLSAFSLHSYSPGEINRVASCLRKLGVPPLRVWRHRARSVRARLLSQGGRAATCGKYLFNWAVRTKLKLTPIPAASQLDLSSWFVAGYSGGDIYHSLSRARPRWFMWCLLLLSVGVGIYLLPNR

## O=C(NCc1ccccc1Cl)Nc1ccsc1-c1nc(O)c(O)c(C(=O)O)n1
[1]
  logD: 0.37
[2]
  pKa: 6.6
[3]
  IC50: 150 nM
[4]
  IC50: 36 nM
[5]
  IC50: 45 nM
[6]
  IC50: 150 nM
[7]
  IC50: 48 nM
[8]
  IC50: 130 nM
[9]
  IC50: 44 nM
Hepatitis C virus
  EC50: 9.3 µM

## O=C(O)c1nc(-c2cccs2)nc(O)c1O
[1]
  logD: -1.95
[10]
  IC50: 92 µM
[2]
  pKa: 7.7
[11]
  IC50: 9300 nM
[4]
  IC50: 240 nM

## O=C(NCc1csc2ccccc12)Nc1ccsc1-c1nc(O)c(O)c(C(=O)O)n1
[6]
  IC50: 220 nM
Hepatitis C virus
  EC50: 30 µM

## O=C(NCc1ccccc1)Nc1ccsc1-c1nc(O)c(O)c(C(=O)O)n1
[6]
  IC50: 230 nM

## O=C(Cc1ccccc1Cl)Nc1ccsc1-c1nc(O)c(O)c(C(=O)O)n1
[6]
  IC50: 210 nM
Hepatitis C virus
  EC50: 53.3 µM

## O=C(CCc1ccccc1)Nc1ccsc1-c1nc(O)c(O)c(C(=O)O)n1
[6]
  IC50: 580 nM
Hepatitis C virus
  EC50: > 50 µM

## O=C(Cc1c[nH]c2ccccc12)Nc1ccsc1-c1nc(O)c(O)c(C(=O)O)n1
[6]
  IC50: 200 nM
Hepatitis C virus
  EC50: > 50 µM

## O=C(O)c1nc(-c2cc3ccccc3s2)nc(O)c1O
[6]
  IC50: 11600 nM

## O=C(O)c1nc(C2CCCCC2)nc(O)c1O
[2]
  pKa: 8.7
[3]
  IC50: > 50000 nM
[4]
  IC50: > 25000 nM
[6]
  IC50: > 50000 nM

## Nc1ccsc1-c1nc(C(=O)O)c(O)c(=O)[nH]1
[6]
  IC50: 1900 nM

## O=C(Nc1ccsc1-c1nc(O)c(O)c(C(=O)O)n1)OCc1ccccc1
[6]
  IC50: 290 nM

## CCCCc1nc(C(=O)O)c(O)c(=O)[nH]1
[6]
  IC50: > 50000 nM

## O=C(Cc1csc2ccccc12)Nc1ccsc1-c1nc(C(=O)O)c(O)c(=O)[nH]1
[6]
  IC50: 230 nM
Hepatitis C virus
  EC50: > 50 µM

## O=C(O)c1nc(Cc2ccccc2)nc(O)c1O
[6]
  IC50: > 50000 nM

## O=C(O)c1nc(-c2ccco2)nc(O)c1O
[2]
  pKa: 7.4
[3]
  IC50: 2900 nM
[4]
  IC50: 240 nM
[6]
  IC50: 2900 nM

## O=C(O)c1nc(-c2sccc2[N+](=O)[O-])n(Cc2ccccc2)c(=O)c1O
[6]
  IC50: 79300 nM

## O=C(Cc1c(-c2ccccc2)[nH]c2ccccc12)Nc1ccsc1-c1nc(C(=O)O)c(O)c(=O)[nH]1
[6]
  IC50: 280 nM
Hepatitis C virus
  EC50: > 50 µM

## O=C(O)c1nc(-c2cnccn2)nc(O)c1O
[6]
  IC50: 5300 nM

## O=C(Nc1ccsc1-c1nc(O)c(O)c(C(=O)O)n1)OCc1c(Cl)cccc1Cl
[6]
  IC50: 190 nM
Hepatitis C virus
  EC50: 18.6 µM

## O=C(O)c1nc(-c2ccc([N+](=O)[O-])s2)[nH]c(=O)c1O
[6]
  IC50: 16000 nM

## O=C(Nc1csc(-c2nc(C(=O)O)c(O)c(=O)[nH]2)c1)c1cccs1
[6]
  IC50: 13800 nM

## O=C(O)c1nc(-c2cc([N+](=O)[O-])cs2)nc(O)c1O
[6]
  IC50: 9400 nM

## C=CCn1c(-c2sccc2[N+](=O)[O-])nc(C(=O)O)c(O)c1=O
[6]
  IC50: 69300 nM

## O=C(Nc1ccsc1-c1nc(O)c(O)c(C(=O)O)n1)OCc1ccccc1Cl
[10]
  IC50: 0.9 µM
[11]
  IC50: 340 nM
[6]
  IC50: 140 nM
Hepatitis C virus
  EC50: 31.5 µM

## O=C(Nc1ccsc1-c1nc(C(=O)O)c(O)c(=O)[nH]1)c1ccccc1
[6]
  IC50: 800 nM
Hepatitis C virus
  EC50: > 50 µM

## Cc1cccc(Cl)c1CNC(=O)Nc1ccsc1-c1nc(O)c(O)c(C(=O)O)n1
Homo sapiens
  Fu: 0.2%
[1]
  logD: 0.6
[6]
  IC50: 90 nM
Hepatitis C virus
  EC50: 13.6 µM

## Cn1c(-c2cccs2)nc(C(=O)O)c(O)c1=O
[2]
  pKa: 9.1
[4]
  IC50: 460 nM
[6]
  IC50: 4200 nM

## O=C(Nc1ccsc1-c1nc(C(=O)O)c(O)c(=O)[nH]1)OCc1cccc2ccccc12
[6]
  IC50: 140 nM
Hepatitis C virus
  EC50: 13.6 µM

## Cc1ccsc1-c1nc(O)c(O)c(C(=O)O)n1
[6]
  IC50: 5600 nM

## O=C(NCCc1ccccc1)Nc1ccsc1-c1nc(O)c(O)c(C(=O)O)n1
[6]
  IC50: 620 nM
Hepatitis C virus
  EC50: > 50 µM

## O=C(Nc1ccsc1-c1nc(C(=O)O)c(O)c(=O)[nH]1)OCCc1ccccc1
[1]
  logD: -0.43
[6]
  IC50: 460 nM
Hepatitis C virus
  EC50: > 50 µM

## O=C(Cc1ccccc1)Nc1ccsc1-c1nc(O)c(O)c(C(=O)O)n1
[6]
  IC50: 380 nM

## O=C(Nc1ccccc1)Nc1ccsc1-c1nc(O)c(O)c(C(=O)O)n1
[6]
  IC50: 580 nM
Hepatitis C virus
  EC50: > 50 µM

## O=C(O)c1nc(-c2sccc2[N+](=O)[O-])nc(O)c1O
[2]
  pKa: 6.9
[3]
  IC50: 680 nM
[4]
  IC50: 65 nM
[6]
  IC50: 680 nM

## O=C(O)c1nc(-c2nccs2)nc(O)c1O
[1]
  logD: -2.12
[10]
  IC50: 16 µM
[2]
  pKa: 6.9
[3]
  IC50: 760 nM
[11]
  IC50: 2770 nM
[4]
  IC50: 210 nM
[6]
  IC50: 760 nM

## CS(=O)(=O)c1nc(C(=O)O)c(O)c(=O)[nH]1
[6]
  IC50: 2400 nM

## Cn1c(-c2sccc2[N+](=O)[O-])nc(C(=O)O)c(O)c1=O
[6]
  IC50: 8700 nM

## Cc1ccc(-c2nc(O)c(O)c(C(=O)O)n2)s1
[6]
  IC50: 48600 nM

## O=C(O)c1nc(-c2ccccc2)nc(O)c1O
[2]
  pKa: 8.6

## O=C(O)c1nc(-c2sccc2NS(=O)(=O)c2ccc3ccccc3c2)[nH]c(=O)c1O
[6]
  IC50: 1420 nM

Source: ChEMBL document CHEMBL1138187, “2-(2-Thienyl)-5,6-dihydroxy-4-carboxypyrimidines as inhibitors of the hepatitis C virus NS5B polymerase: discovery, SAR, modeling, and mutagenesis” (J Med Chem, 2006)
